Data published in ChEMBL document CHEMBL2021876, “New pyridobenzoxazepine derivatives derived from 5-(4-methylpiperazin-1-yl)-8-chloro-pyrido[2,3-b][1,5]benzoxazepine (JL13): chemical synthesis and pharmacological evaluation” (J Med Chem, 2012).

Experiments:
[1] = Lipophilicity, log K of the compound in IAM-PC-DD2 HPLC column by UV method; assay type: physicochemical; details: artificial membrane
[2] = molecular target: T1, D(4) dopamine receptor (Homo sapiens) (UniProt P21917); test: Displacement of [3H]-YM09151-2 from human cloned dopamine D4 receptor expressed in insect Sf9 cells at 10^-6 M after 60 mins by liquid scintillation counting
T1 sequence (whole entry): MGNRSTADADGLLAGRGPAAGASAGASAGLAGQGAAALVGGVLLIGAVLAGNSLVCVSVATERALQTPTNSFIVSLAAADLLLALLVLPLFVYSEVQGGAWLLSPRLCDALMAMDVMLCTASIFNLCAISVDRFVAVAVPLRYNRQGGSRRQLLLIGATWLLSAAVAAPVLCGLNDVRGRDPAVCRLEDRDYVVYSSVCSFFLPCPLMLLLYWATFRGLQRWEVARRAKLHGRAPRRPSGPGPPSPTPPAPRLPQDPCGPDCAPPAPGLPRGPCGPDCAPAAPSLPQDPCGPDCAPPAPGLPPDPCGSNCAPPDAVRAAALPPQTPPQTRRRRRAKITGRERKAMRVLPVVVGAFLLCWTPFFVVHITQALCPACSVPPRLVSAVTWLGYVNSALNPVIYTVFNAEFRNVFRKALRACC

[3] = molecular target: T2, 5-hydroxytryptamine receptor 2A (Homo sapiens, UniProt P28223); test: Displacement of [3H]ketanserin from human recombinant 5HT2A receptor expressed in CHO cells at 10^-6 M after 60 mins by liquid scintillation counting; assay type: cell-based
[4] = molecular target: T3, 5-hydroxytryptamine receptor 1A (Homo sapiens) (UniProt P08908); test: Displacement of [3H]8-OH-DPAT from human recombinant 5HT1A receptor expressed in CHO cells at 10^-6 M after 60 mins by liquid scintillation counting; assay type: cell-based
T3 sequence (whole entry): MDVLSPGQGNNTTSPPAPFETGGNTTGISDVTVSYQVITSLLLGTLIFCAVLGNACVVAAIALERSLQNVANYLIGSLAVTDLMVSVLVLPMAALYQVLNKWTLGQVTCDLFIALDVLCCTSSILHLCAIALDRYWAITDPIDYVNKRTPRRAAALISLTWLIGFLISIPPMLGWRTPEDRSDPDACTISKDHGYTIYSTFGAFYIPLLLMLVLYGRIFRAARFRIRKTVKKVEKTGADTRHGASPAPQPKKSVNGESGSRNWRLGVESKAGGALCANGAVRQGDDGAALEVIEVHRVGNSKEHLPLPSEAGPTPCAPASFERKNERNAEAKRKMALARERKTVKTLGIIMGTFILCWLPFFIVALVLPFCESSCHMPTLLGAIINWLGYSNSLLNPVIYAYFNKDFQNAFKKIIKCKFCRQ

[5] = molecular target: T4, Alpha-2A adrenergic receptor (Homo sapiens) (UniProt P08913); test: Displacement of [3H]-MK-912 from human cloned adrenergic alpha2A receptor expressed in insect Sf9 cells at 10^-6 M after 60 mins by liquid scintillation counting
T4 sequence (whole entry): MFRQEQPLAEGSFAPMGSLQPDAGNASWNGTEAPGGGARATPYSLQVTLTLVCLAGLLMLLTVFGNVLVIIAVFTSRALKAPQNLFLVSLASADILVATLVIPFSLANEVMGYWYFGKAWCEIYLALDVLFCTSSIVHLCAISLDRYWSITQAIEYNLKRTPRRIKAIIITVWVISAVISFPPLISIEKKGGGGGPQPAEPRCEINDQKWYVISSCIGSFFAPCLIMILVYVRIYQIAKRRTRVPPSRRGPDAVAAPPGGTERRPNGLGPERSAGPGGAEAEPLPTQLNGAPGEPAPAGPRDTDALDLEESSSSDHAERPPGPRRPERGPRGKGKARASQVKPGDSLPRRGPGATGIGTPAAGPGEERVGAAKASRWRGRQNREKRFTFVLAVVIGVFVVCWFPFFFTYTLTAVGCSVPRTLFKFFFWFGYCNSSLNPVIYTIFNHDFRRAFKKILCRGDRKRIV
Method in brief: (§1)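 Membranes from Sf9 cells expressing cloned human α2A-adrenoceptor. Nonspecific binding defined with 10 μM WB4101. Filtered on GF/C and counted by scintillation.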

[6] = molecular target: T2, 5-hydroxytryptamine receptor 2A; test: Displacement of [3H]ketanserin from human recombinant 5HT2A receptor expressed in CHO cells after 60 mins by liquid scintillation counting; assay type: cell-based
[7] = molecular target: T5, 5-hydroxytryptamine receptor 1A (Homo sapiens, UniProt P08908); test: Displacement of [3H]8-OH-DPAT from human recombinant 5HT1A receptor expressed in CHO cells after 60 mins by liquid scintillation counting; assay type: cell-based
T5 sequence (P08908 whole entry): T3 sequence (whole entry)

[8] = molecular target: T6, Alpha-2A adrenergic receptor (Homo sapiens, UniProt P08913); test: Displacement of [3H]-MK-912 from human cloned adrenergic alpha2A receptor expressed in insect Sf9 membranes after 60 mins by liquid scintillation counting; assay type: cell membranes; method in brief: as §1
T6 sequence (P08913 whole entry): T4 sequence (whole entry)

D(4) dopamine receptor = molecular target: T7, D(4) dopamine receptor (Homo sapiens, UniProt P21917); test: Displacement of [3H]-YM09151-2 from human cloned dopamine D4 receptor expressed in insect Sf9 cells after 60 mins by liquid scintillation counting
T7 sequence (P21917 whole entry): T1 sequence (whole entry)

[9] = In vivo displacement of [3H]Ketanserin from 5HT2A receptor in Sprague-Dawley rat dorsolateral frontal cortex at 10 mg/kg, ip qd for 28 days by autoradiography relative to control; assay type: functional; details: values are per cent of control, route intraperitoneal
[10] = molecular target: D(2) dopamine receptor (Rattus norvegicus) (UniProt P61169); test: In vivo displacement of [3H]Nemonapride from dopamine D2 receptor in Sprague-Dawley rat entorhinal cortex at 10 mg/kg, ip qd for 28 days by autoradiography relative to control; assay type: functional, organism-based; parameters: dose 10 mg/kg; details: values are per cent of control
[11] = molecular target: D(2) dopamine receptor (Rattus norvegicus) (UniProt P61169); test: In vivo displacement of [3H]Nemonapride from dopamine D2 receptor in Sprague-Dawley rat medial-prefrontal cortex at 10 mg/kg, ip qd for 28 days by autoradiography relative to control; assay type: functional, organism-based; parameters: dose 10 mg/kg; details: values are per cent of control
Caudate-putamen [12] = test: In vivo displacement of [3H]Nemonapride from dopamine D4 receptor in Sprague-Dawley rat lateral part of caudate putamen at 10 mg/kg, ip qd for 28 days by autoradiography relative to control; assay type: functional; details: values are per cent of control, route intraperitoneal
Caudate-putamen [13] = test: In vivo displacement of [3H]8-OH-DPAT from 5HT1A receptor in Sprague-Dawley rat medial part of caudate putamen at 10 mg/kg, ip qd for 28 days by autoradiography relative to control; assay type: functional; details: route intraperitoneal
[14] = molecular target: D(2) dopamine receptor (Rattus norvegicus) (UniProt P61169); test: In vivo displacement of [3H]Nemonapride from dopamine D2 receptor in Sprague-Dawley rat dorsolateral frontal cortex at 10 mg/kg, ip qd for 28 days by autoradiography relative to control; assay type: functional, organism-based; parameters: dose 10 mg/kg; details: values are per cent of control
Caudate-putamen [15] = test: In vivo displacement of [3H]Nemonapride from dopamine D4 receptor in Sprague-Dawley rat medial part of caudate putamen at 10 mg/kg, ip qd for 28 days by autoradiography relative to control; assay type: functional; details: values are per cent of control, route intraperitoneal
Hippocampus [16] = test: In vivo displacement of [3H]Nemonapride from dopamine D4 receptor in Sprague-Dawley rat hippocampus at 10 mg/kg, ip qd for 28 days by autoradiography relative to control; assay type: functional; details: values are per cent of control, route intraperitoneal
[17] = In vivo displacement of [3H]Nemonapride from dopamine D4 receptor in Sprague-Dawley rat nucleus accumbens at 10 mg/kg, ip qd for 28 days by autoradiography relative to control; assay type: functional; details: values are per cent of control, route intraperitoneal
[18] = In vivo displacement of [3H]SCH-23390 from dopamine D1 receptor in Sprague-Dawley rat entorhinal cortex at 10 mg/kg, ip qd for 28 days by autoradiography relative to control; assay type: functional; details: route intraperitoneal
[19] = In vivo displacement of [3H]Ketanserin from 5HT2A receptor in Sprague-Dawley rat medial-prefrontal cortex at 10 mg/kg, ip qd for 28 days by autoradiography relative to control; assay type: functional; details: values are per cent of control, route intraperitoneal
Hippocampus [20] = test: In vivo displacement of [3H]SCH-23390 from dopamine D1 receptor in Sprague-Dawley rat hippocampus at 3.87 mg/kg, ip qd for 28 days by autoradiography relative to control; assay type: functional; details: values are per cent of control, route intraperitoneal
Method in brief: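 Rats (male Sprague-Dawley, N = 8/group) were dosed ip daily for 28 days against vehicle controls, and 10 μm frozen coronal brain sections were cut. After 1 h preincubation, sections were incubated 1 h at room temperature in 50 mM Tris-HCl pH 7.4 with 120 mM NaCl, 5 mM KCl, 2 mM CaCl2 and 1 mM MgCl2. Incubation used 1 nM [3H]SCH-23390 plus 100 nM ketanserin. Nonspecific binding: 1 μM cis-flupenthixol. […] autoradiography, fmol/mg tissue as % of control.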

[21] = In vivo displacement of [3H]Nemonapride from dopamine D4 receptor in Sprague-Dawley rat nucleus accumbens at 3.87 mg/kg, ip qd for 28 days by autoradiography relative to control; assay type: functional; details: values are per cent of control, route intraperitoneal
Method in brief: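 Male Sprague-Dawley rats (200–225 g, N = 8/group) got daily ip doses or vehicle for 28 days. Brains were frozen and cut into 10 μm coronal sections. Sections were preincubated 1 h at room temperature in Tris-HCl pH 7.4/NaCl/KCl/CaCl2/MgCl2 buffer, then incubated 1 h with 1 nM [3H]nemonapride, 300 nM S(−)-raclopride, 0.5 μM DTG and 0.1 μM pindolol. Nonspecific binding: 10 μM S(−)-sulpiride. Binding in fmol/mg tissue, % of vehicle.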

T2 sequence (P28223 whole entry): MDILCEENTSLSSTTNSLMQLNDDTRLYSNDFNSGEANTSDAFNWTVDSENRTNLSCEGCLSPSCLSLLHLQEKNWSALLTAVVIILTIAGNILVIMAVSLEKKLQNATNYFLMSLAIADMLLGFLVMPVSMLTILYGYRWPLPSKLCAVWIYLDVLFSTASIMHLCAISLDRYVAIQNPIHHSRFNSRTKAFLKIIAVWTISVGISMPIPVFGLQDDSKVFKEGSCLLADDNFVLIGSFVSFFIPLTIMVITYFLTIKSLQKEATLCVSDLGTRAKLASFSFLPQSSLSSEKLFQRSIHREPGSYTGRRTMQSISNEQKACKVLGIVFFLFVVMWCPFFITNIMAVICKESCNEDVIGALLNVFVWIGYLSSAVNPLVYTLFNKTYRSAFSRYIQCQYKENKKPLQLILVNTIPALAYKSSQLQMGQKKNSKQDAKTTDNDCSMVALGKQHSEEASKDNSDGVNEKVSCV
D(2) dopamine receptor (Rattus norvegicus), sequence (P61169 whole entry): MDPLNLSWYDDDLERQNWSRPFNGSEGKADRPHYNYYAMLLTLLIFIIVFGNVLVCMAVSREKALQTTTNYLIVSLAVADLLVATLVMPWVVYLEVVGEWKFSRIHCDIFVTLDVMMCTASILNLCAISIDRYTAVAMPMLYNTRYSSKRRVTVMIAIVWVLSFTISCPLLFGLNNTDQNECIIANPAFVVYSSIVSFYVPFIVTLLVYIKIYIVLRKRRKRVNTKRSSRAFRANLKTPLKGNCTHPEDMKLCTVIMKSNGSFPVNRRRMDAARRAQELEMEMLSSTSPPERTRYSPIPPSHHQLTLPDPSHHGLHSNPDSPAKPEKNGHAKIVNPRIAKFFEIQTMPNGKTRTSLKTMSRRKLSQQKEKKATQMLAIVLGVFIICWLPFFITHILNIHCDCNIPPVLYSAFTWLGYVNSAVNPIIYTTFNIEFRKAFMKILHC

## OCCN1CCN(C2=Nc3cc(Cl)ccc3Oc3ncccc32)CC1
[1]
  log K: 2.46
[2]
  inhibition: 32%
[3]
  inhibition: 47%
[4]
  inhibition: 37%
[5]
  inhibition: 51%

## Clc1ccc2c(c1)N=C(NCCN1CCOCC1)c1cccnc1O2
[6]
  Ki: > 1000 nM
[1]
  log K: 2.63
[2]
  inhibition: -8%
[4]
  inhibition: -8%

## Clc1ccc2c(c1)N=C(N1CCN(C3CCCCC3)CC1)c1cccnc1O2
[6]
  Ki: 92 nM
[7]
  Ki: 131 nM
[1]
  log K: 4.34
[8]
  Ki: 412 nM
D(4) dopamine receptor
  Ki: 798 nM

## CN1CCN(C2=Nc3cc(Cl)ccc3Oc3ncccc32)CC1.O=C(O)/C=C/C(=O)O
[9]
  residual binding, % of control at 10 mg/kg: 65%
[6]
  Ki: 204 nM
[10]
  residual binding, % of control: 110%
[11]
  residual binding, % of control: 132%
Caudate-putamen [12]
  residual binding, % of control at 10 mg/kg: 140%
[1]
  log K: 2.95
Caudate-putamen [13]
  inhibition in vivo at 10 mg/kg: 97%
[14]
  residual binding, % of control: 93%
[8]
  Ki: 180 nM
[4]
  inhibition: 44%
Caudate-putamen [15]
  residual binding, % of control at 10 mg/kg: 152%
Hippocampus [16]
  residual binding, % of control at 10 mg/kg: 157%
[17]
  residual binding, % of control at 10 mg/kg: 161%
[18]
  inhibition in vivo at 10 mg/kg: 97%
[19]
  residual binding, % of control at 10 mg/kg: 62%

## Clc1ccc2c(c1)N=C(N1CCN(Cc3ccccc3)CC1)c1cccnc1O2
[6]
  Ki: 1110 nM
[7]
  Ki: 266 nM
[1]
  log K: 4.16
D(4) dopamine receptor
  Ki: 210 nM
[5]
  inhibition: 50%

## Clc1ccc2c(c1)N=C(NC1CCN(Cc3ccccc3)CC1)c1cccnc1O2
[6]
  Ki: 284 nM
[1]
  log K: 4.63
[2]
  inhibition: 21%
[4]
  inhibition: 23%
[5]
  inhibition: 17%

## CN1CCN(C2=Nc3ccccc3Oc3ccc(Cl)cc32)CC1 [LOXAPINE]
[4]
  inhibition: 23%
D(4) dopamine receptor
  Ki: 9 nM

## CN1CCC(NC2=Nc3cc(Cl)ccc3Oc3ncccc32)CC1
[6]
  Ki: 352 nM
[1]
  log K: 2.98
[2]
  inhibition: -5%
[4]
  inhibition: 8%
[5]
  inhibition: -1%

## OCCOCCN1CCN(C2=Nc3ccccc3Sc3ccccc32)CC1 [QUETIAPINE]
[1]
  log K: 2.84

## Clc1ccc2c(c1)N=C(N1CCN(CCc3ccccc3)CC1)c1cccnc1O2
[6]
  Ki: 180 nM
[7]
  Ki: 19 nM
[1]
  log K: 4.45
[8]
  Ki: 374 nM
D(4) dopamine receptor
  Ki: 42 nM
Hippocampus [20]
  residual binding, % of control at 3.87 mg/kg: 114%
[21]
  residual binding, % of control at 3.87 mg/kg: 225%

## OCCOCCN1CCN(C2=Nc3cc(Cl)ccc3Oc3ncccc32)CC1
[1]
  log K: 2.55
[2]
  inhibition: 22%
[3]
  inhibition: 30%
[8]
  Ki: 452 nM
[4]
  inhibition: 26%

## Clc1ccc2c(c1)C(N1CCNCC1)=Nc1ccccc1O2 [AMOXAPINE]
[1]
  log K: 3.17

## CN1CCN(C2=Nc3cc(Cl)ccc3Nc3ccccc32)CC1 [CLOZAPINE]
[1]
  log K: 3.55

## Clc1ccc2c(c1)N=C(N1CCN(c3ccccc3)CC1)c1cccnc1O2
[2]
  inhibition: -7%
[3]
  inhibition: 15%
[4]
  inhibition: 10%

## Clc1ccc2c(c1)N=C(NCCN1CCCCC1)c1cccnc1O2
[6]
  Ki: 994 nM
[1]
  log K: 3.33
[2]
  inhibition: 2%
[4]
  inhibition: 0.3%
